From ChEMBL document CHEMBL1136237, “2-piperidin-4-yl-benzimidazoles with broad spectrum antibacterial activities” (2003)
In brackets after ≈: the same amount, converted by molar mass.

What was measured:
Staphylococcus aureus = assay: Antibacterial activity determined against Staphylococcus aureus; assay type: functional
Method in brief: (§1)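 Broth microdilution: an overnight-culture bacterial suspension was added to compound in 2.5% DMSO in water, giving a final inoculum of about 10^2–10^3 CFU/well. Plates were incubated 20–24 h at 37 °C, and growth relative to a no-compound control was read as A595. MIC was given as a range: complete inhibition at the upper concentration, viable cells at the lower.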

Enterococcus faecalis [1] = assay: Antibacterial activity determined against Enterococcus faecalis ATCC 11823; assay type: functional; method in brief: as §1
Escherichia coli = assay: Antibacterial activity determined against Escherichia coli; assay type: functional; method in brief: as §1
Enterococcus faecalis [2] = assay: Antibacterial activity determined against Enterococcus faecalis ATCC 23241; assay type: functional; method in brief: as §1
Enterococcus faecalis [3] = assay: Antibacterial activity determined against Enterococcus faecalis ATCC 828; assay type: functional; method in brief: as §1
Enterococcus faecium [4] = assay: Antibacterial activity determined against Enterococcus faecium ATCC 6569; assay type: functional; method in brief: as §1
Enterococcus faecalis [5] = assay: Antibacterial activity determined against Enterococcus faecalis ATCC 4200; assay type: functional; method in brief: as §1
[6] = Inhibition of bacterial transcription/translation
Enterococcus faecium [7] = assay: Antibacterial activity determined against Enterococcus faecium ATCC 882; assay type: functional; method in brief: as §1
Enterococcus faecalis [8] = assay: Anti-bacterial activity determined against Enterococcus faecalis ATCC 49757; assay type: functional; method in brief: as §1

- MIC (Staphylococcus aureus): 12 µM (≈ 5.97 µg/mL)
- MIC (Enterococcus faecalis [1]): 6 µM (≈ 2.98 µg/mL)
- MIC (Escherichia coli): 12 µM (≈ 5.97 µg/mL)
- MIC (Enterococcus faecalis [2]): 12 µM (≈ 5.97 µg/mL)
- MIC (Enterococcus faecalis [3]): 6 µM (≈ 2.98 µg/mL)
- MIC (Enterococcus faecium [4]): 6 µM (≈ 2.98 µg/mL)
- MIC (Enterococcus faecalis [5]): 12 µM (≈ 5.97 µg/mL)
- IC50 [6]: > 100 µM
- MIC (Enterococcus faecium [7]): 12 µM (≈ 5.97 µg/mL)
- MIC (Enterococcus faecalis [8]): 12 µM (≈ 5.97 µg/mL)
Structure (SMILES): Clc1cc2nc(C3CCNCC3)n(Cc3ccc(CNCCCn4ccnc4)cc3)c2cc1Cl
